Source: paper PMC7069368 (MedChemComm, 2019)
Entries after “also recorded” stand apart in the source; their conditions may differ. Marks after values point to notes of the source that are not given here.

Tests used:
[1] = test system: HeLa cells; conditions: 10 μM compound; % of cell growth; data provided from previous studies ref 10, 11; cited from earlier work
[2] = test system: Caco-2 cell monolayers; test: Caco-2 permeability; conditions: in vitro ADME, data not shown
Summary of the method: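 Caco-2 monolayers (passage 94–105) were grown on permeable filters and used on day 21 after seeding. Filters were washed with pre-warmed HBSS. Drug solution (1 μM, prewarmed to 37 °C) was applied as donor to the apical or basolateral side. Both chambers were at pH 7.4.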

[3] = Thermodynamic solubility assay; type: physicochemical; conditions: in vitro ADME, data not shown
Summary of the method: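 Solid test compound (0.2–0.5 mg) was saturated in PBS and shaken at 900 rpm, room temperature, for 48 h. It was centrifuged 30 min at 10 000×g, 23 °C. The supernatant was diluted 10–1000× in acetonitrile/H₂O (50/50) in two steps and quantified by LC-MS/MS.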

[4] = Ames test; cited from earlier work
[5] = Pharmacokinetics in mice; type: in vivo; conditions: mouse, PO 10 mg kg^–1 in lipid emulsion
Summary of the method: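 Female C3H mice (9-week C3H/HeOuJ or 22-week C3H/HeJ, by compound) got 10 mg kg⁻¹ as a 100 μL gavage, three per dose and route. The vehicle was 55% capmul, 15% akomed, 15% ethanol and 15% cremophor, emulsified with lukewarm water. Tail-vein blood (20 μL) was taken at 0.5, 1, 2, 4, 8 and 24 h and mixed with acetonitrile. It was methanol-extracted and quantified against spiked blank mouse blood standards.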

[6] = test system: C. trachomatis serovar D; test: C. trachomatis in vivo infection model; set-up: species or system mouse
Summary of the method: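 Female C3H/HeJ mice, 8 weeks old, got 2.4 mg medroxyprogesterone acetate s.c. 10 and 3 days pre-infection. Vaginal mucus was swabbed away before intravaginal inoculation (5000 […], 10 μL SPG), with 30 min inverted under anaesthesia. Gavage of 100 μL of 2.33 mg mL⁻¹ in capmul/akomed/cremophor/EtOH water emulsion (n=9), vehicle alone (n=9), or 2 mg mL⁻¹ doxycycline (n=6) began at 10 h, then every 12 h for 7 days.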

[7] = test system: C. trachomatis serovar L2; test: Reinfect assay; type: cell-based, Chlamydia trachomatis
Summary of the method: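 HeLa 229 cells were infected with serovar L2 EBs in HBSS at MOI 0.3–0.5. Test compound (2.5 or 1 μM in RPMI) was added at 1 h, then incubated 44–48 h. Cells were lysed with cold water, and EBs in SPG were 10-fold serially diluted onto fresh HeLa cells. After 44–46 h, cells were methanol-fixed and stained (anti-Chlamydia/FITC, DAPI). IFUs were counted by automated microscopy and given as % of DMSO control. Three independent experiments, duplicates.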

SMILES	HeLa viability 10 μM (%) [1]	Mutagenic potential [4]	Oral uptake / oral data (in words) [5]	further results
Nc1c(Cc2cccc3ccccc23)c(C2CC2)c2n(c1=O)C(C(=O)Nc1ccccc1)CS2 (stereo not drawn) [Compound 2]	101 ± 3 ^a %	no mutagenic potential	–	Permeability (in words) [2]: moderate permeability; Solubility (in words) [3]: poor solubility
Nc1c(Cc2cccc3ccccc23)c(C2CC2)c2n(c1=O)C(n1cc(-c3ccccc3)nn1)CS2 (stereo not drawn) [Compound 3]	105 ± 4 ^a %	no mutagenic potential	too low to be able to be quantified	–
COc1c(Cc2cccc(C)c2C)cc(=O)n2c1SCC2C(=O)Nc1cc(C)cc(F)c1 (stereo not drawn) [Compound 18, 7-(2,3-Dimethylbenzyl)-N-(3-fluoro-5-methylphenyl)-8-methoxy-5-oxo-2,3-dihydrothiazolo[3,2-a]pyridine-3-carboxamide]	–	–	too low to allow for proper determination of pharmacokinetic parameters; also recorded: too low to be able to be quantified	–
O=C(Nc1ccccc1)C1CSc2c(C3CC3)c(Cc3cccc4ccccc34)cc(=O)n21 (stereo not drawn) [Compound 24, 8-cyclopropyl-7-(naphthalen-1-ylmethyl)-5-oxo-N-phenyl-3,5-dihydro-2H-thiazolo[3,2-a]pyridine-3-carboxamide]	100 ± 4 ^a %	–	–	–
CS(=O)(=O)Nc1c(Cc2cccc3ccccc23)cc(=O)n2c1SCC2C(=O)Nc1ccccc1 (stereo not drawn) [Compound 30, 8-(Methylsulfonamido)-7-(naphthalen-1-ylmethyl)-5-oxo-N-phenyl-2,3-dihydrothiazolo[3,2-a]pyridine-3-carboxamide]	–	–	–	Effect on vaginal C. trachomatis infection (IFUs per vaginal swab) ([6]; C3H/HeJ mice, 10 mg kg^–1 oral gavage twice a day for 7 days): the course of infection was not improved; also recorded: did not affect vaginal C. trachomatis infection; Tolerability (vital signs) ([6]; mice, 10 mg kg^–1 oral gavage twice a day): no negative vital signs; Concentrations inhibiting C. trachomatis infectivity (in words) [7]: low micromolar concentrations
